Source: PubChem BioAssay
Calls of active or inactive are those of the source.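 How the source made its calls, unless noted: active means viability loss from added drug above about 55%, and viability with drug at most 40%, in both replicates (limit read from the data, passing the limit was not always enough); inconclusive means both conditions met in only one replicate; inactive means neither replicate meets both conditions.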

Legend:
[1] = Her2 expression decrease, cell viability multiplex – SKBR3 breast tumor cells, AlphaScreen, ATP viability, primary screen (AID 461;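 active means Her2 level under about 52% in both replicate screens, with viability over 70% of control, limit read from the data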;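 on Her2 level: lower value means less Her2 protein in the cells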;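 on viability: percent of carrier control wells set as 100% viability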); details: SKBR3 Her2 protein level, 18-24 h, measured here: SKBR3 viability, ATP luminescence, at 10 µM
[2] = target: Receptor tyrosine-protein kinase erbB-2 (Homo sapiens) (UniProt P04626); test: as above; details: 18-24 h, at 10 µM, stronger effect = lower value
[3] = reduced viability of SK-BR-3 breast cancer cells – cell-based, 24 h, human, pilot screen (AID 572;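 active means viability at or below 10% of carrier control in both of two separate runs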;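 further: compound exposure lasted between 18 and 24 h rather than exactly 24 h; 100% = carrier-treated control wells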); details: SK-BR-3 viability, CellTiter-Glo luminescence, at 10 µM, stronger effect = lower value
[4] = HUVEC growth inhibition – cell-based, human, primary screen (AID 575;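 active means viability at or below 30% in both replicate assays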;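 further: 100% = median of untreated cell wells with 0.1% DMSO on each plate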); details: HUVEC proliferation, CellTiter-Glo luminescence, 72 h; at 10 µM; stronger effect = lower value
How it was run: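 Material: primary human umbilical vein endothelial cells / Schedule: 72 h exposure, 37 °C, 5% CO2, 30 min RT equilibration / Signal: ATP-based CellTiter-Glo luminescent read / Read-out basis: percent of median DMSO-control luminescence / Control set: 32 DMSO-only cell-control wells (high), 32 MePR drug-control wells (low) per plate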

[5] = H69AR cell proliferation blockers – human, duplicate replicates, primary screen (AID 580;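 active means viability at or under a set limit in both replicates, limit being median viability minus 3 SD, cut at about 48% in these data, passing the limit was not always enough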;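 further: 100% = mean luminescence of untreated wells and 0% = no signal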); details: H69AR lung tumor cells viability, ATP luminescence, 72 h; at 10 µM; stronger effect = lower value
[6] = MRP1 drug-resistance reversers in H69AR cells – cell-based, doxorubicin co-treatment, pilot screen (AID 601); details: CellTiter-Glo, 72 h, at 10 µM; for differential viability (reversal): stronger effect = higher value
[7] = yeast transport mutant growth inhibition pilot in 384-well plates, post-Golgi transport modulator project (AID 636; in the data active means inhibition above about 31%); details: absorbance 615 nm, about 18 h, stronger effect = higher value
[8] = growth suppression of yeast trafficking mutant, preliminary HTS, modulators of trafficking downstream of Golgi apparatus project, 1536-format plate, OD 615 nm (AID 637; in the data active means inhibition above about 30%); details: yeast transport mutant growth, absorbance 615 nm, 18 h; stronger effect = higher value
[9] = H69AR cells + 2 uM doxorubicin, measured here: viability with 2 uM doxorubicin, stronger effect = lower value
[10] = H69AR cells, compound alone cytotoxicity

Chain of Receptor tyrosine-protein kinase erbB-2 (Homo sapiens) (P04626 whole entry, looked up): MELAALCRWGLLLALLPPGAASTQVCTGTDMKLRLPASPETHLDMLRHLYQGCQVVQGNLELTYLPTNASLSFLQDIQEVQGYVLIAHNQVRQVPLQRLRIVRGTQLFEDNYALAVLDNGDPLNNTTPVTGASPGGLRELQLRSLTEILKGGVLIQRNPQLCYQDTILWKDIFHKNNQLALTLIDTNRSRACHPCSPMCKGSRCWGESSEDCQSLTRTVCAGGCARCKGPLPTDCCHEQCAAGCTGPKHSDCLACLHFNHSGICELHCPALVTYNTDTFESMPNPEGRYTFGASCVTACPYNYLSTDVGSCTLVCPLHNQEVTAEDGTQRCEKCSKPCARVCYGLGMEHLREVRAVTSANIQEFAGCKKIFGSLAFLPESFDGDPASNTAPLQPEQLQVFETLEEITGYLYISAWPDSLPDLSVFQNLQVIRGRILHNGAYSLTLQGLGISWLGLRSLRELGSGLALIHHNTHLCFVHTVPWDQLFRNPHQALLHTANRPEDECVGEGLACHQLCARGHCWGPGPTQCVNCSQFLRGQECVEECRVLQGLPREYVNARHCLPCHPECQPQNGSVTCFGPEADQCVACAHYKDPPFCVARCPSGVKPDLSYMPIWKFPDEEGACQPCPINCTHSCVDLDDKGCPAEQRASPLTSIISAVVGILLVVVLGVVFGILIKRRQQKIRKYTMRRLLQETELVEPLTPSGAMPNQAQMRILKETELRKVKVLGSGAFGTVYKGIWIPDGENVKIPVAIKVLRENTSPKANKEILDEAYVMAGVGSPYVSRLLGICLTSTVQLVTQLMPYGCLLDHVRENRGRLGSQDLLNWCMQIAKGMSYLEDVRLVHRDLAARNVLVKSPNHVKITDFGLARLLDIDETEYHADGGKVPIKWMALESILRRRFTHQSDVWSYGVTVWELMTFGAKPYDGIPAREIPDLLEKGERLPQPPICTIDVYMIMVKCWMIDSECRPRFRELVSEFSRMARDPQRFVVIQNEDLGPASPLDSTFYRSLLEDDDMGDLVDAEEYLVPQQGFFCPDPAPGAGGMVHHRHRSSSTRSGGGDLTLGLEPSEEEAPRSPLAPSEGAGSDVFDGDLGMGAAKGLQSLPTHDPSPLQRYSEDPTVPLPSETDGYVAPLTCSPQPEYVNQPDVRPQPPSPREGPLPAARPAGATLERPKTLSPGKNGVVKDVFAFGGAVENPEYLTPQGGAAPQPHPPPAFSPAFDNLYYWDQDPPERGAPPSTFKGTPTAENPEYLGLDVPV

Structure (SMILES)	viability [1]	Her2 level [2]	viability [3]	viability [4]	viability [5]	differential viability (reversal) ([6]; H69AR cells + 2 uM doxorubicin)	viability [6, 9]	viability [6, 10]	inhibition [7]	inhibition [8]
Cc1cccc(N2CCN(C(=O)Cn3ccc4ccccc4c3=O)CC2)c1C	90.5%	81% (inactive)	90.5% (inactive)	94.1% (inactive)	95% (inactive)	-1.24% (inactive)	96.2%	95%	-4.34% (inactive)	-2.91% (inactive)
CCOC(=O)c1[nH]c2ccccc2c1NC(=O)C(C)(C)C	102%	96% (inactive)	102% (inactive)	80.6% (inactive)	96.6% (inactive)	2.35% (inactive)	94.2%	96.6%	-5.33% (inactive)	1.67% (inactive)
COc1cc(OC)cc(-c2nnc(SCC(=O)Nc3cc(C)on3)o2)c1	92.5%	81% (inactive)	92.5% (inactive)	82.7% (inactive)	79.6% (inactive)	-7.97% (inactive)	87.6%	79.6%	-5.53% (inactive)	-4.33% (inactive)
CCCn1c(C)cc(C(=O)COc2ncnc3sccc23)c1C	89%	98.5% (inactive)	89% (inactive)	74.1% (inactive)	63.8% (inactive)	-18.6% (inactive)	82.3%	63.8%	1.3% (inactive)	-11.8% (inactive)
COc1cccc(S(=O)(=O)Nc2cccnc2)c1	98%	107% (inactive)	98% (inactive)	88.2% (inactive)	103% (inactive)	12.3% (inactive)	90.3%	103%	-0.4% (inactive)	-3.71% (inactive)
CCOc1cc(N2CCOCC2)c(OCC)cc1NC(=O)CSc1cccc[n+]1[O-]	128%	93% (inactive)	128% (inactive)	94% (inactive)	86.8% (inactive)	1.93% (inactive)	84.8%	86.8%	-5.26% (inactive)	-4% (inactive)
CCC(C)(C)n1nnnc1C(c1cc2cc(OC)ccc2[nH]c1=O)N1CCc2ccccc21 (stereo not given)	97%	78% (inactive)	97% (inactive)	67% (inactive)	68% (inactive)	-0.155% (inactive)	68.1%	68%	-3.6% (inactive)	-4.59% (inactive)
CCn1c(=O)c(C(=O)NCCc2ccccc2)c(O)c2ccccc21	99%	102% (inactive)	99% (inactive)	58.8% (inactive)	61.6% (inactive)	-26% (inactive)	87.6%	61.6%	-1.03% (inactive)	-5.17% (inactive)
COc1ccc2cc(C#N)c(SCC(=O)N3CCCC3)nc2c1	97%	81% (inactive)	97% (inactive)	90.4% (inactive)	70.2% (inactive)	-5.28% (inactive)	75.5%	70.2%	0.95% (inactive)	-5.08% (inactive)
CCOc1cc(S(=O)(=O)Nc2ccccn2)ccc1F	114%	110% (inactive)	114% (inactive)	108% (inactive)	101% (inactive)	7.25% (inactive)	93.3%	101%	-4% (inactive)	-5.9% (inactive)
COc1ccc(CNC(=O)c2cc3c(=O)n4ccccc4nc3n(Cc3ccco3)c2=N)cc1	114%	97.5% (inactive)	114% (inactive)	105% (inactive)	110% (inactive)	33% (inactive)	76.9%	110%	-0.39% (inactive)	-5.08% (inactive)
CCCCOCCCNC(=O)c1cccs1	103%	102% (inactive)	103% (inactive)	97.8% (inactive)	104% (inactive)	11.5% (inactive)	92.5%	104%	-2.21% (inactive)	-3.17% (inactive)
Cc1noc(NS(=O)(=O)c2ccc(N3C(=O)c4ccccc4C3=O)cc2)c1C	116%	98% (inactive)	116% (inactive)	99.1% (inactive)	107% (inactive)	0.49% (inactive)	106%	107%	-3.47% (inactive)	2.58% (inactive)
CCOC(=O)c1ccc(NC(=O)CCNc2c(N3CCCC3)c(=O)c2=O)cc1	104%	96.5% (inactive)	104% (inactive)	91.6% (inactive)	98.3% (inactive)	0.27% (inactive)	98%	98.3%	-2.5% (inactive)	0.18% (inactive)
CCOc1ccc(C(=O)OCc2nnc(-c3cccs3)o2)cc1OC	106%	96% (inactive)	106% (inactive)	116% (inactive)	99.9% (inactive)	25.9% (inactive)	74%	99.9%	-3.12% (inactive)	2.38% (inactive)
Cc1cc(C)c2c(n1)nn1c(C3CC3)cc(C(F)(F)F)nc21	106%	89% (inactive)	106% (inactive)	90.7% (inactive)	92.4% (inactive)	-4.02% (inactive)	96.4%	92.4%	-5.41% (inactive)	2.54% (inactive)

Structure (SMILES)	viability [1]	Her2 level [2]	viability [3]	viability [4]	viability [5]	differential viability (reversal) ([6]; H69AR cells + 2 uM doxorubicin)	viability [6, 9]	viability [6, 10]	inhibition [7]	inhibition [8]
Cc1cc(C)n(-c2nnc(C)n2/N=C/c2ccco2)n1	108%	91% (inactive)	108% (inactive)	93.1% (inactive)	96.1% (inactive)	5.14% (inactive)	91%	96.1%	-6.27% (inactive)	-2.3% (inactive)
CCOC(=O)CSc1nnc(NC(=O)c2cccc(S(=O)(=O)N3CCCCC3)c2)s1	94%	87.5% (inactive)	94% (inactive)	79.6% (inactive)	101% (inactive)	9.55% (inactive)	91.2%	101%	-3.03% (inactive)	-1.67% (inactive)
O=C(CS(=O)(=O)c1cn(Cc2ccc(Cl)cc2)c2ccccc12)N1CCCC1	81.5%	92% (inactive)	81.5% (inactive)	88.2% (inactive)	79.3% (inactive)	-3.04% (inactive)	82.3%	79.3%	-5.2% (inactive)	1% (inactive)
COCC(=O)N(Cc1cc2cc(OC)ccc2[nH]c1=O)c1ccccc1	104%	112% (inactive)	104% (inactive)	90.3% (inactive)	90.4% (inactive)	3.91% (inactive)	86.5%	90.4%	-2.86% (inactive)	-6% (inactive)
CN(C)C(=O)N1CCCC(C(=O)NCc2ccccc2)C1 (stereo not given)	89%	92% (inactive)	89% (inactive)	102% (inactive)	87.8% (inactive)	-18.9% (inactive)	107%	87.8%	1.92% (inactive)	4.5% (inactive)
O=C(N1CCOCC1)N1CCC(NC(=O)C23CC4CC(CC(C4)C2)C3)CC1	90%	88% (inactive)	90% (inactive)	99.6% (inactive)	98.8% (inactive)	8.44% (inactive)	90.4%	98.8%	-6% (inactive)	4.84% (inactive)
Cc1cccc(-n2c(O)c(C=Nc3ccccc3N)c(=O)[nH]c2=O)c1	108%	94.5% (inactive)	108% (inactive)	88.2% (inactive)	10.1% (active)	-28.2% (inactive)	38.3%	10.1%	-5.19% (inactive)	-0.16% (inactive)
COC(=O)C1=C(C)NC(=O)C1(NC(=O)CN1CCCC1=O)C(F)(F)F (stereo not given)	116%	91% (inactive)	116% (inactive)	105% (inactive)	101% (inactive)	3.15% (inactive)	98.3%	101%	-4.34% (inactive)	-6.03% (inactive)
Cc1ccc(-c2nnn(CC(=O)N(Cc3ccco3)C(C(=O)NC(C)(C)C)c3cccs3)n2)o1 (stereo not given)	119%	81% (inactive)	119% (inactive)	89.1% (inactive)	95.9% (inactive)	6.13% (inactive)	89.8%	95.9%	0.4% (inactive)	-4.1% (inactive)
CC(C)COC(=O)N(C)c1ccc(C(O)(C(F)(F)F)C(F)(F)F)cc1	102%	95% (inactive)	102% (inactive)	93.1% (inactive)	89.8% (inactive)	3.42% (inactive)	86.4%	89.8%	-2.57% (inactive)	-8.57% (inactive)
CCN(CC)CC(C)CNC(=O)CC(C(=O)N1CCc2ccccc21)n1ccnc1 (stereo not given)	88.5%	106% (inactive)	88.5% (inactive)	104% (inactive)	95.9% (inactive)	-7.88% (inactive)	104%	95.9%	0.52% (inactive)	-9.34% (inactive)
CCOc1ccc(C(=O)N2CCN(c3ccccc3)CC2)cc1OCC	104%	102% (inactive)	104% (inactive)	90% (inactive)	83.5% (inactive)	-14.8% (inactive)	98.3%	83.5%	2.47% (inactive)	9.51% (inactive)
COc1ccccc1-n1c(SCC(N)=O)nnc1-c1ccccc1	126%	97% (inactive)	126% (inactive)	88.7% (inactive)	87.7% (inactive)	-0.18% (inactive)	87.8%	87.7%	-7.11% (inactive)	1.9% (inactive)
CC(C)CCn1c(N)c(S(=O)(=O)c2cccs2)c2nc3ccccc3nc21	171%	43% (active)	171% (inactive)	49.8% (inactive)	42.9% (active)	-14.9% (inactive)	57.7%	42.9%	-3.95% (inactive)	-3.17% (inactive)
CCc1ccccc1NC(=O)CSc1ncn[nH]1	101%	124% (inactive)	101% (inactive)	97.9% (inactive)	103% (inactive)	8.47% (inactive)	94%	103%	-1.82% (inactive)	-6.33% (inactive)
Nc1cc(C(=O)O)ccc1Nc1ccc(F)c(F)c1	88%	112% (inactive)	88% (inactive)	89.2% (inactive)	105% (inactive)	10.3% (inactive)	94.3%	105%	2.4% (inactive)	4.75% (inactive)
